Converted amounts (≈) assume the structure as drawn.
How the values were obtained:
[1] = Cytotoxicity against […] human C8166-CCR5 cells assessed as decrease in cell viability by cell associated dehydrogenase activity assay; type: cell-based
Method in brief: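 C8166-CCR5 human CD4+ T cells, grown in RPMI 1640 with 10% FBS and antibiotics, seeded at 3 × 10^4 cells per well with compound across a concentration series. Incubated at 37 °C for 72 h. Viability read by cell-associated dehydrogenase activity (CCK-8). Run in duplicate or triplicate. CC50 is the 50% cytostatic concentration.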

[2] = test system: Human immunodeficiency virus 1; assay: Antiviral activity against HIV1 NL4-3 infected human C8166-CCR5 cells assessed as decrease in virus-induced cytopathicity after 72 hrs by cell associated dehydrogenase activity assay; type: functional, organism-based; conditions: Human immunodeficiency virus 1, NL4-3, C8166-CCR5, 72 h
[3] = Selectivity index, ratio of CC50 for human C8166-CCR5 cells to EC50 for HIV1 NL4-3; type: toxicity, cell-based; conditions: read-out: Ratio CC50/EC50
Method in brief: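 SI = CC50/EC50. CC50 is from the 72 h CCK-8 viability assay in uninfected C8166-CCR5 cells. EC50 is from supernatant RT activity four days after HIV-1 NL43 infection of the same cells.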

[4] = target: Protease (Human immunodeficiency virus 1, UniProt Q9YQ12); assay: Inhibition of HIV1 protease activity
[5] = target: Human immunodeficiency virus type 1 reverse transcriptase (Human immunodeficiency virus 1, UniProt Q72547); assay: Antiviral activity against HIV1 Reverse transcriptase activity
Method in brief: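 C8166-CCR5 human CD4+ T cells (3 × 10^4) in RPMI 1640 with 10% FBS were mixed with compound and infected with HIV-1 NL43 inoculum normalized to 1 × 10^5 cpm RT activity, then held at 37 °C. Four days after infection, supernatant RT activity was read with poly(A) template, oligo(dT) primer and [32P]TTP. Run in duplicate or triplicate. EC50 reported.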

[6] = Selectivity index, ratio of CD50 for human MT4 cells to ID50 for HIV1; type: toxicity, cell-based; conditions: read-out: Selectivity Index
[7] = test system: Human immunodeficiency virus 1; assay: Antiviral activity against HIV1 3B infected human CCR5 cells assessed as decrease in viral syncytium formation; type: functional, organism-based; conditions: Human immunodeficiency virus 1, 3B

Protease, sequence (Q9YQ12 whole entry): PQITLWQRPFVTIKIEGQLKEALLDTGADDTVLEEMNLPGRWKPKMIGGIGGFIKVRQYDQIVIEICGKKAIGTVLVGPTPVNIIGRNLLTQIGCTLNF

Row | SMILES | CC50 [1] [µg/mL] | EC50 [2] [µg/mL] | selectivity ratio [3] | IC50 [4] [µM] | further results
1 | CO[C@@H]1CC[C@]2(C)[C@H](CC[C@@]3(C)CC4=CC[C@@H]5C(C)(C)[C@H](O)CC[C@@]5(C)[C@@H]4CC[C@@H]32)C1(C)C | > 100 | > 100 |  |  | 
2 | CO[C@H]1CC[C@]2(C)[C@H](CC[C@@]3(C)CC4=CC[C@@H]5C(C)(C)[C@H](O)CC[C@@]5(C)[C@@H]4CC[C@@H]32)C1(C)C | > 100 | > 100 |  |  | 
3 | CO[C@@H]1CC[C@]2(C)[C@H](CC[C@@]3(C)CC4=CC[C@@H]5C(C)(C)[C@H](OC(=O)CCC(=O)Oc6coc(CO)cc6=O)CC[C@@]5(C)[C@@H]4CC[C@@H]32)C1(C)C | 22.2 (≈ 32.6 µM) | 4.13 (≈ 6.07 µM) | 5.4 |  | 
4 | CO[C@H]1CC[C@]2(C)[C@H](CC[C@@]3(C)CC4=CC[C@@H]5C(C)(C)[C@H](OC(=O)CCC(=O)Oc6coc(CO)cc6=O)CC[C@@]5(C)[C@@H]4CC[C@@H]32)C1(C)C | > 100 | 6.75 (≈ 9.91 µM) | 86.8 |  | 
5 | CO[C@@H]1CC[C@]2(C)[C@H](CC[C@@]3(C)CC4=CC[C@@H]5C(C)(C)[C@H](OC(=O)CCC(=O)OCc6cc(=O)c(OC(=O)CCC(=O)O[C@@H]7CC[C@@]8(C)[C@@H]9CC[C@H]%10[C@@](C)(CC[C@@H]%11C(C)(C)[C@H](OC)CC[C@]%11%10C)CC9=CC[C@@H]8C7(C)C)co6)CC[C@@]5(C)[C@@H]4CC[C@@H]32)C1(C)C | 4.2 (≈ 3.44 µM) | 0.12 (≈ 0.0984 µM) | 35 |  | 
6 | CO[C@H]1CC[C@]2(C)[C@H](CC[C@@]3(C)CC4=CC[C@@H]5C(C)(C)[C@H](OC(=O)CCC(=O)OCc6cc(=O)c(OC(=O)CCC(=O)O[C@@H]7CC[C@@]8(C)[C@@H]9CC[C@H]%10[C@@](C)(CC[C@@H]%11C(C)(C)[C@@H](OC)CC[C@]%11%10C)CC9=CC[C@@H]8C7(C)C)co6)CC[C@@]5(C)[C@@H]4CC[C@@H]32)C1(C)C | > 100 | 5.94 (≈ 4.87 µM) | > 5000 |  | 
7 | CO[C@@H]1CC[C@]2(C)[C@H](CC[C@@]3(C)CC4=CC[C@@H]5C(C)(C)[C@H](OC(=O)CCC(=O)Oc6cc(-c7oc8cc(O)cc(O)c8c(=O)c7O)ccc6O)CC[C@@]5(C)[C@@H]4CC[C@@H]32)C1(C)C | > 100 | 26.6 (≈ 31.6 µM) | 4.8 |  | 
8 | CO[C@H]1CC[C@]2(C)[C@H](CC[C@@]3(C)CC4=CC[C@@H]5C(C)(C)[C@H](OC(=O)CCC(=O)Oc6cc(-c7oc8cc(O)cc(O)c8c(=O)c7O)ccc6O)CC[C@@]5(C)[C@@H]4CC[C@@H]32)C1(C)C | > 100 | 23.2 (≈ 27.6 µM) | > 5000 |  | 
9 | CO[C@@H]1CC[C@]2(C)[C@H](CC[C@@]3(C)CC4=CC[C@@H]5C(C)(C)[C@H](OC(=O)CCC(=O)Oc6c(O)cc7oc(-c8ccccc8)cc(=O)c7c6O)CC[C@@]5(C)[C@@H]4CC[C@@H]32)C1(C)C | > 100 | 21.4 (≈ 26.5 µM) | 4.9 |  | 
10 | CO[C@H]1CC[C@]2(C)[C@H](CC[C@@]3(C)CC4=CC[C@@H]5C(C)(C)[C@H](OC(=O)CCC(=O)Oc6c(O)cc7oc(-c8ccccc8)cc(=O)c7c6O)CC[C@@]5(C)[C@@H]4CC[C@@H]32)C1(C)C | > 100 | 55.4 (≈ 68.4 µM) | 2.3 |  | 
11 | CC1(C)CC[C@]2(C(=O)NCCCCCC(=O)O)CC[C@]3(C)C(=CC[C@@H]4[C@@]5(C)CC[C@H](O)C(C)(C)[C@@H]5CC[C@]43C)[C@@H]2C1 |  |  |  | 1.7 | 
12 | CC1(C)CC[C@]2(C(=O)NCCCCCC(=O)O)CC[C@]3(C)C(=CC[C@@H]4[C@@]5(C)CC[C@H](OC(=O)CCCCC(=O)O)C(C)(C)[C@@H]5CC[C@]43C)[C@@H]2C1 |  |  |  | 1.7 | 
13 | CC1(C)[C@H](O)CC[C@]2(C)C3=CC[C@@]4(C)[C@@H]5C[C@](C)(COC(=O)c6ccccc6)CC[C@]5(C)CC[C@]4(C)C3=CC[C@@H]12 |  |  |  |  | IC50 [5]: 4.04 µM
14 | C=C(CC[C@@H](C)[C@H]1CC[C@@]2(C)[C@@H]3CC[C@H]4C(C)(C)[C@@H](OC(=O)/C=C/c5ccc(O)c(OC)c5)CC[C@@]45C[C@@]35CC[C@]12C)C(C)C |  |  |  |  | IC50 [5]: 3.08 µM
15 | C=C(C)[C@@H]1CC[C@]2(COC(C)=O)CC[C@]3(C)[C@H](CC[C@@H]4[C@@]5(C)CC[C@H](OC(C)=O)C(C)(C)[C@@H]5CC[C@]43C)[C@@H]12 [BETULIN DIACETATE] |  |  |  |  | IC50 [5]: 2.66 µM
16 | C=C(C)[C@@H]1CC[C@]2(C(=O)O)CC[C@]3(C)[C@H](CC[C@@H]4[C@@]5(C)CC[C@H](O)C(C)(C)[C@@H]5CC[C@]43C)[C@@H]12 [BETULINIC ACID GLUTARYL HEMI ESTER] |  |  |  | 4 | 
17 | CC1(C)[C@@H](O)CC[C@]2(C)[C@H]3C(=O)C=C4[C@@H]5C[C@@](C)(C(=O)O)CC[C@]5(C)CC[C@@]4(C)[C@]3(C)CC[C@@H]12 [ENOXOLONE] |  |  |  |  | selectivity ratio [6]: 9.6
18 | COc1cc(/C=C/C(=O)O[C@H]2CC[C@]34C[C@]35CC[C@]3(C)[C@@H]([C@H](C)CCC=C(C)C)CC[C@@]3(C)[C@@H]5CC[C@H]4C2(C)C)ccc1O [GAMMA ORYZANOL] |  |  |  |  | IC50 [5]: 3.65 µM
19 | C=C(C)[C@@H]1CC[C@]2(C)CC[C@]3(C)[C@H](CC[C@@H]4[C@@]5(C)CCC(=O)C(C)(C)[C@@H]5CC[C@]43C)[C@@H]12 [LUPENONE] |  |  |  |  | IC50 [5]: 4.94 µM
20 | CC1=C[C@@H]([C@H](O)[C@H](C)[C@@H]2C[C@@H](O)[C@@]3(O)[C@@H]4CC[C@@H]5C(C)(C)O[C@@H]6CC(=O)O[C@@]56C[C@]4(O)CC[C@@]23C)OC1=O [MICRANDILACTONE C] | > 200 |  |  |  | EC50 [7]: 7710 µg/mL (≈ 14400 µM)
21 | CC1(C)CC[C@]2(C(=O)O)CC[C@]3(C)C(=CC[C@@H]4[C@@]5(C)CC[C@H](O)C(C)(C)[C@@H]5CC[C@]43C)[C@@H]2C1 [OLEANOLIC ACID GLUTARYL HEMI ESTER] |  |  |  | 4 | 
22 | CC1(C)CC[C@]2(C(=O)O)CC[C@]3(C)C(=CC[C@@H]4[C@@]5(C)CC[C@H](O)C(C)(C)[C@@H]5CC[C@]43C)[C@@H]2C1 [OLEANOLIC_ACID] |  |  |  | 8 | 
23 | C[C@H]1[C@H](C)CC[C@]2(C(=O)O)CC[C@]3(C)C(=CC[C@@H]4[C@@]5(C)CC[C@H](O)C(C)(C)[C@@H]5CC[C@]43C)[C@H]12 [URSOLIC ACID GLUTARYL HEMI ESTER] |  |  |  | 4 | 
24 | C[C@H]1[C@H](C)CC[C@]2(C(=O)O)CC[C@]3(C)C(=CC[C@@H]4[C@@]5(C)CC[C@H](O)C(C)(C)[C@@H]5CC[C@]43C)[C@H]12 [URSOLIC ACID HYDROGEN MALONATE] |  |  |  | 6 | 
25 | C[C@H]1[C@H](C)CC[C@]2(C(=O)O)CC[C@]3(C)C(=CC[C@@H]4[C@@]5(C)CC[C@H](O)C(C)(C)[C@@H]5CC[C@]43C)[C@H]12 [URSOLIC ACID] |  |  |  | 8 | 
26 | Cc1cn([C@H]2C[C@H](N=[N+]=[N-])[C@@H](CO)O2)c(=O)[nH]c1=O [ZIDOVUDINE] | > 100 | 0.02 (≈ 0.0748 µM) | > 5000 |  | 

Source: ChEMBL document CHEMBL1782018, “Novel 3alpha-methoxyserrat-14-en-21beta-ol (PJ-1) and 3beta-methoxyserrat-14-en-21beta-ol (PJ-2)-curcumin, kojic acid, quercetin, and baicalein conjugates as HIV agents” (Bioorg Med Chem, 2009)
